{"source": "paper PMC5110367", "about": "(Nature chemical biology, 2016)", "key": {"PPARγ": {"target": "T1, PPARγ (Mus musculus, UniProt P37238)", "T1 sequence (P37238 1-505)": "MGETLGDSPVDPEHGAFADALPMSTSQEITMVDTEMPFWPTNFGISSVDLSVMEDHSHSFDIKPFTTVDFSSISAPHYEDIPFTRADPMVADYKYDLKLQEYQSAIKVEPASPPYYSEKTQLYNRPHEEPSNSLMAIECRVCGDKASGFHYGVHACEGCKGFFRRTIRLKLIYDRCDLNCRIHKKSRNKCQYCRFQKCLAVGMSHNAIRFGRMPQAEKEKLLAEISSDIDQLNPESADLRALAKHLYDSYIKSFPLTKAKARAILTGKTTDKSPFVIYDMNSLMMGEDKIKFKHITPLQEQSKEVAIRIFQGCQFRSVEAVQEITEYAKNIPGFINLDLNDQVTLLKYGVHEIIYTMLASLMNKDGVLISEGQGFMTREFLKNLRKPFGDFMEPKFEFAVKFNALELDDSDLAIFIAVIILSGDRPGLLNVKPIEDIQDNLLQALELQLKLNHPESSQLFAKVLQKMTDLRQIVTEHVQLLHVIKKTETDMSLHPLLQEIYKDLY", "assay": "GW9662 against rosiglitazone-stimulated PPRE-luciferase in Pparb-null astrocytes", "format": "cell-based", "conditions": "GW9662 30 min before rosiglitazone"}, "Y464D-Ppara": {"target": "T2, Y464D-Ppara (Mus musculus, UniProt P23204, Y464D)", "T2 sequence (P23204 1-468 Y464D)": "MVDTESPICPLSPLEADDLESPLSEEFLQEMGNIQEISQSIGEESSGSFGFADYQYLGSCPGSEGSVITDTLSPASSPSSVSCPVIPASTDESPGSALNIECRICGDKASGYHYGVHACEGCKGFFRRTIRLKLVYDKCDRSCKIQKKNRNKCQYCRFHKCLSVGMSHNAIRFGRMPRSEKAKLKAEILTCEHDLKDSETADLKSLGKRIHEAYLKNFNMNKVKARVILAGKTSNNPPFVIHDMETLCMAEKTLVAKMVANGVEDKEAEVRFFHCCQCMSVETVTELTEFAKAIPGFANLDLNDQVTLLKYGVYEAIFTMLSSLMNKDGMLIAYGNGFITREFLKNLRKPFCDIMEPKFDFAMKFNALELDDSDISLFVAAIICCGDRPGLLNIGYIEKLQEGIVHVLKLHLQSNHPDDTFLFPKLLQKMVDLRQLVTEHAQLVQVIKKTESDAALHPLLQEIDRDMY", "format": "cell-based"}, "FL-Ppara": {"target": "T3, FL-Ppara (Mus musculus, UniProt P23204)", "T3 sequence (P23204 1-468)": "T2 sequence (P23204 1-468 Y464D) with D464Y", "format": "cell-based"}, "[1]": {"tested_on": "Ppara-null hippocampal neurons", "assay": "Dendritic spine density", "format": "cell-based, mouse", "conditions": "Ppara-null neurons transduced with lenti-FL-Ppara or lenti-Y464D-Ppara", "procedure,_shortened": "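Ppara-null hippocampal neurons were taken from E18 fetuses and treated with 10 μM AraC to remove glia. They were differentiated 9–10 days, then transduced 48 h with lentivirions carrying GFP (vector), FL-Ppara or Y464D-Ppara. Neurons then received vehicle (DMSO) or test compound for 24 h. They were stained with Dylight-554-phalloidin, and spine density was scored by fluorescence microscopy.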"}, "Y314D/Y464D-Ppara": {"target": "T4, Y314D/Y464D-Ppara (Mus musculus, UniProt P23204, Y314D/Y464D)", "T4 sequence (P23204 1-468 Y314D/Y464D)": "T2 sequence (P23204 1-468 Y464D) with Y314D", "format": "cell-based"}, "[2]": {"tested_on": "PPRE-driven luciferase activity", "assay": "PPRE-luciferase assay in Ppara-null astrocytes transduced with empty vector", "format": "cell-based, mouse", "conditions": "4 h", "procedure,_shortened": "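Ppara-null astrocytes came from mixed glial cultures of 7-d-old pups. They were transduced 48 h with empty-vector lentivirions and transfected with tk-PPREx3-Luc reporter. After 24 h they were treated with different doses of test compound for 4 h, then luciferase activity was read. Values are mean ± SD of three independent experiments.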"}, "Y314D-Ppara": {"target": "T5, Y314D-Ppara (Mus musculus, UniProt P23204, Y314D)", "T5 sequence (P23204 1-468 Y314D)": "T2 sequence (P23204 1-468 Y464D) with Y314D, D464Y", "format": "cell-based"}}, "note": "Changes are numbered by the printed parent chain. Like-named read-outs stand apart in the source and are kept apart here."}
{"smiles": "O=C(Nc1ccccc1)c1cc([N+](=O)[O-])ccc1Cl", "note": "[GW9662]", "values": [{"measurement": "effect on rosiglitazone-mediated PPRE-luciferase activity", "setting": "PPARγ", "value": "Inhibition of rosiglitazone-mediated increase in PPRE-luciferase activity"}]}
{"smiles": "Cc1cccc(Nc2cc(Cl)nc(SCC(=O)O)n2)c1C", "note": "[WY14643, reference compound]", "values": [{"measurement": "PPRE-luciferase activity", "setting": "Y464D-Ppara", "value": "no luciferase activity"}, {"measurement": "PPRE-luciferase reporter activity", "setting": "FL-Ppara", "value": "markedly induced PPRE-luciferase activity"}, {"measurement": "density of dendritic spines", "setting": "[1]", "value": "stimulated the density of spines only when Ppara-null neurons were transduced with lenti-FL-Ppara, but not lenti-Y464D-Ppara"}, {"measurement": "PPRE-luciferase activity", "setting": "Y314D/Y464D-Ppara", "value": "no luciferase activity"}, {"measurement": "PPRE-driven luciferase activity", "setting": "[2]", "value": "unable to induce PPRE-luciferase activity"}, {"measurement": "PPRE-luciferase activity", "setting": "Y314D-Ppara", "value": "no luciferase activity"}]}
{"smiles": "CCOC(=O)C(C)(C)Oc1ccc(Cl)cc1", "note": "[clofibrate, reference compound]", "values": [{"measurement": "PPRE-luciferase activity", "setting": "Y464D-Ppara; Ppara-null astrocytes transduced with lenti-Y464D-Ppara, 4 h", "value": "no luciferase activity"}, {"measurement": "PPRE-luciferase reporter activity", "setting": "FL-Ppara; Ppara-null astrocytes transduced with lenti-FL-Ppara, 4 h", "value": "markedly induced PPRE-luciferase activity"}, {"measurement": "PPRE-luciferase activity", "setting": "Y314D/Y464D-Ppara; Ppara-null astrocytes transduced with lenti-Y314D/Y464D-Ppara, 4 h", "value": "no luciferase activity"}, {"measurement": "PPRE-driven luciferase activity", "setting": "[2]", "value": "unable to induce PPRE-luciferase activity"}, {"measurement": "PPRE-luciferase activity", "setting": "Y314D-Ppara; Ppara-null astrocytes transduced with lenti-Y314D-Ppara, 4 h", "value": "no luciferase activity"}]}
{"smiles": "CC(C)OC(=O)C(C)(C)Oc1ccc(C(=O)c2ccc(Cl)cc2)cc1", "note": "[fenofibrate]", "values": [{"measurement": "PPRE-driven luciferase activity", "setting": "[2]", "value": "unable to induce PPRE-luciferase activity"}]}
